In publication PMC6880868 (Cancer cell, 2019):
Read-outs that look alike come from different tables or passages of the source.

Assays:
STAT3 [1] = molecular target: T1, STAT3 (Homo sapiens, UniProt P40763); assay: STAT3 protein degradation in human cells; type: cell-based; settings: for effect on SD-36-induced depletion of STAT3 protein: co-treatment with SD-36; for effect on the levels of STAT3 protein: 10 μM, 3 hr MOLM-16 or 24 hr SU-DHL-1
How it was run: (§1)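 Treated cells were lysed in cell lysis buffer, resolved by SDS-PAGE, transferred to PVDF and probed by immunoblotting.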
Target sequence in this assay (P40763 whole entry): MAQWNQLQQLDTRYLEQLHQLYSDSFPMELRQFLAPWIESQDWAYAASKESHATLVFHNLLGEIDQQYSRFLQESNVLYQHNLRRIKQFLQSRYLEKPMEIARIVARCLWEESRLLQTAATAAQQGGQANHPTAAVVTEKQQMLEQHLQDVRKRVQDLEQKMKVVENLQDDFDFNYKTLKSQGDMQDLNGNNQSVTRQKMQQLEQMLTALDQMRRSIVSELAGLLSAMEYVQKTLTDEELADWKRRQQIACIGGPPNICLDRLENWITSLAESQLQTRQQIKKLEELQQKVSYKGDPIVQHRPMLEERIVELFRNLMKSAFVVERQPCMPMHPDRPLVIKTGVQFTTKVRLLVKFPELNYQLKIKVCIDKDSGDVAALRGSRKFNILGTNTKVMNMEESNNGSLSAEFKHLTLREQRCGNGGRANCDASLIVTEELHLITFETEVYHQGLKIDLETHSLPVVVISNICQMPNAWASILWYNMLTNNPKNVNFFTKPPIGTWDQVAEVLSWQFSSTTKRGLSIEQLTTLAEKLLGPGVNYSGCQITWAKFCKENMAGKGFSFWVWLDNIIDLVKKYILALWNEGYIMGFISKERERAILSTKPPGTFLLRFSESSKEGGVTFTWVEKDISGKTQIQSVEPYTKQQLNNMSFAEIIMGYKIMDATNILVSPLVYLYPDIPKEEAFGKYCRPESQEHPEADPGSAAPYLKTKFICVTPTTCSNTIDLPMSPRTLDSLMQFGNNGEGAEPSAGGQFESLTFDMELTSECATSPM

[2] = molecular target: monomeric and dimeric STAT3 protein (Homo sapiens, UniProt P40763); assay: Native electrophoresis and immunoblotting of STAT3 monomer/dimer; type: cell-based; settings: MOLM-16, 5 hr
[3] = tested on: c-Myc; STAT3 Y705 phosphorylation; assay: Immunoblotting of c-Myc and pSTAT3; type: cell-based, human; settings: concentrations as high as 10 μM
How it was run: as §1

STAT1 = STAT1 (Homo sapiens, UniProt P42224); assay: Bio-Layer Interferometry binding, STAT1
How it was run: (§2)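 Purified recombinant human STAT proteins were biotinylated, then direct binding of the test compound was measured by Bio-Layer Interferometry to give Kd.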

[4] = tested on: ~5500 proteins quantified in each cell line; assay: Multiplexed quantitative proteomics in cell lines; type: cell-based, human; settings: 10 μM, 2.5 hr, three cell lines, p≤0.05
How it was run: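 Cells were exposed to test compound, then analysed by multiplexed quantitative proteomics. Significance was assessed by Student's t-test.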

[5] = tested on: leukemia and lymphoma cell lines; assay: 4-day CellTiter Glo cell viability assay, leukemia and lymphoma cell line panel; type: cell-based, human
[6] = tested on: transcriptional activity of STAT3; assay: STAT3-luciferase reporter assay; type: cell-based, human
STAT4 = STAT4 (Homo sapiens, UniProt Q14765); assay: Bio-Layer Interferometry binding, STAT4
How it was run: as §2

STAT3 [7] = molecular target: T1, STAT3; assay: Bio-Layer Interferometry binding, STAT3
How it was run: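 Recombinant human STAT3 was biotinylated and binding measured by Bio-Layer Interferometry for Kd. Selectivity was taken from Kd values against other STATs.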
Target sequence in this assay (P40763 127-688): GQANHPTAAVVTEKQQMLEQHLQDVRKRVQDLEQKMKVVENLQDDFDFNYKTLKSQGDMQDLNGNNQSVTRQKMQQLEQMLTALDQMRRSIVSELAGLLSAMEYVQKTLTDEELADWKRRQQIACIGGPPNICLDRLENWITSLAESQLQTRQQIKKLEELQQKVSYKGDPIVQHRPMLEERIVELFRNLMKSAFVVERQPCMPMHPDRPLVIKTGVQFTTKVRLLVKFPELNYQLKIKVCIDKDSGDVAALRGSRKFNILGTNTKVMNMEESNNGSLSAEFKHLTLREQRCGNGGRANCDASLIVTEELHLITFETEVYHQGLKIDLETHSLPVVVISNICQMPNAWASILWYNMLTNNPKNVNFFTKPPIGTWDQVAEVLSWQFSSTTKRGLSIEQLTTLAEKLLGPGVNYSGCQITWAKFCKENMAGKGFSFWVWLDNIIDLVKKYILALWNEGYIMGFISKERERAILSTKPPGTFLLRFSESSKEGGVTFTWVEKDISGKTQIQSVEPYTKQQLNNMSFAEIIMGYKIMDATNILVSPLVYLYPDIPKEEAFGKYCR

MOLM-16 = assay: 4-day CellTiter Glo cell viability assay, MOLM-16; type: cell-based; settings: Homo sapiens, MOLM16, 96 h, read-out: IC50, growth inhibition
[8] = molecular target: DNA binding activity of STAT3 (Homo sapiens, UniProt P40763); assay: STAT3 DNA binding activity assay on nuclear extracts; type: cell-based; settings: 10 μM, 8 hr, MOLM-16 and SU-DHL-1
How it was run: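 Nuclear extraction: cells were swelled 15 min on ice in hypotonic HEPES pH 7.9/10 mM KCl buffer with DTT and phosphatase/protease inhibitors. NP-40 was added (0.5% final), and nuclei were extracted 15 min at 4°C in 0.4 M NaCl HEPES buffer, then cleared at 5,000 × g. ELISA: 5 μg extract was bound 1 hr at room temperature in TransAM STAT ELISA wells. Wells then received STAT antibody (1:1000, 1 hr), HRP secondary (1 hr) and colour development.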

STAT3 [9] = molecular target: T1, STAT3; assay: Pharmacodynamics: STAT3 protein in xenograft tumors; type: in vivo, NOD/SCID mice bearing human xenograft tumors; settings: 100 mg/kg i.v.
Target sequence in this assay (P40763 whole entry): as the sequence (P40763 whole entry) above

STAT3 [10] = molecular target: T1, STAT3; assay: Fluorescence polarization; type: binding
How it was run: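 Competitive fluorescence polarisation assay. Recombinant STAT3 (25 nM) was premixed 5 min with 2.5 nM 5-FAM-labelled STAT3 SH2-domain ligand. The mix was added to serially diluted test compound and read after 1 hr at room temperature. Buffer: 50 mM NaCl, 10 mM HEPES pH 7.5, 1 mM EDTA, 0.01% Triton X-100, 2 mM DTT. IC50 came from nonlinear regression and was converted to Ki.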
Target sequence in this assay (P40763 127-688): as the sequence (P40763 127-688) above

MOLM-16 tumors = assay: MOLM-16 xenograft efficacy; type: in vivo, NOD/SCID female mice; settings: 100 mg/kg twice weekly for 4 weeks
How it was run: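 NOD/SCID female mice were injected subcutaneously in 5 mg/ml Matrigel with MOLM-16 (3 × 10^6), SU-DHL-1 (1 × 10^7) or SUP-M2 (1 × 10^7) cells. At about 150 mm3, mice were size-matched and randomised. Test compound or vehicle (10% PEG400 + 90% PBS) was given on the indicated schedules. Tumours were measured 2–3 times weekly, with volume = length×width²/2. TGI was calculated from group medians.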

SU-DHL-1 = assay: RNA-seq analysis, SU-DHL-1; type: cell-based, human; settings: SU-DHL-1, 24 hr
MOLM-16 cells = assay: RNA-seq analysis, MOLM-16; type: cell-based, human; settings: MOLM-16, 24 hr
[11] = tested on: MOLM-16 and SU-DHL-1 cell lines; assay: Cell cycle analysis by flow cytometry; type: cell-based, human; settings: 1 μM, 48 hr
How it was run: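 After treatment, cells were washed twice in cold PBS and fixed overnight in 50% ethanol. They were stained 1 hr at 4°C with PI (50 μg/ml) plus DNase-free RNase A (0.2 μg/ml), then analysed by flow cytometry.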

[12] = Homo sapiens, MOLM16, 24 h, read-out: IC50, transcriptional activity of STAT3
[13] = Homo sapiens, read-out: IC50, inhibition of transcriptional activity of STAT3

monomeric and dimeric STAT3 protein, sequence (P40763 whole entry): as the sequence (P40763 whole entry) above
STAT1, sequence (P42224 132-713): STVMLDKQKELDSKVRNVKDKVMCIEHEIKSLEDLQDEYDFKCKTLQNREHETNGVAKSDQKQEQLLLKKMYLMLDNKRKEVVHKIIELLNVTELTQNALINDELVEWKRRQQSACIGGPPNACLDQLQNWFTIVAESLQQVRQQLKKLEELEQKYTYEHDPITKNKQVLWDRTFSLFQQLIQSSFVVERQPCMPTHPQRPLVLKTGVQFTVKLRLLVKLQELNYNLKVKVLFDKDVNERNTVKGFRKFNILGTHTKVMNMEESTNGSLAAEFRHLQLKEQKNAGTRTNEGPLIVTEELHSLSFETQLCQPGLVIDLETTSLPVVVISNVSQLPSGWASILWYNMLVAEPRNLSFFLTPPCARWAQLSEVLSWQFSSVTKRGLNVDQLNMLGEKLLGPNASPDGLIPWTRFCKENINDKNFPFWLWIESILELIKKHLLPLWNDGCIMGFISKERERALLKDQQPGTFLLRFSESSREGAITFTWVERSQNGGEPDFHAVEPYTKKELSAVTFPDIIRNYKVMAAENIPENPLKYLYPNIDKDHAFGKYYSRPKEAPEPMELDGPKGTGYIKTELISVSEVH
STAT4, sequence (Q14765 133-705): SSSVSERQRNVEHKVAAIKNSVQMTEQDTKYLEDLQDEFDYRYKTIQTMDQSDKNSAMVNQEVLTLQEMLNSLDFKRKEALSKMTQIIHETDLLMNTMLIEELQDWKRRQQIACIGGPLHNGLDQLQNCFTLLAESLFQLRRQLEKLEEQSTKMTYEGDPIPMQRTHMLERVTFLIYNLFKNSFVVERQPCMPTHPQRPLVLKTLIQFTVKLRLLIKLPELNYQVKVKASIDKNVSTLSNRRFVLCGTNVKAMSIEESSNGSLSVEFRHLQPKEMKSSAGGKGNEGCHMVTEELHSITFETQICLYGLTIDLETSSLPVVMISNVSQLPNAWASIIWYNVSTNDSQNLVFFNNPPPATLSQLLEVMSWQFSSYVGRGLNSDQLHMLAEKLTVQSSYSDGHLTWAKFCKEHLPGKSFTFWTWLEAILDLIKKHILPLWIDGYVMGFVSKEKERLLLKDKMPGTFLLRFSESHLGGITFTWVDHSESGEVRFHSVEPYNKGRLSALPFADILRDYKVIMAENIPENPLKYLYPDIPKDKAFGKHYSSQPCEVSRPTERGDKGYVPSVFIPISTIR
DNA binding activity of STAT3, sequence (P40763 whole entry): as the sequence (P40763 whole entry) above

For `CC(C)C[C@H](NC(=O)[C@H](CCc1ccccc1)NC(=O)CN1CCOCC1)C(=O)N[C@@H](Cc1ccccc1)C(=O)N[C@@H](CC(C)C)C(=O)[C@@]1(C)CO1` [carfilzomib, reference compound], the “effect on SD-36-induced depletion of STAT3 protein” value (shortened to “effect on SD-36-induced depletion”) (STAT3 [1]) was “blocked”.

For `CC(=O)N1CC[C@H]2CC[C@@H](C(=O)N[C@@H](CCC(N)=O)C(=O)NC(c3ccccc3)c3ccccc3)N2C(=O)[C@@H](NC(=O)c2cc3cc(C(F)(F)P(=O)(O)O)ccc3[nH]2)C1` [SI-109, ((2-(((5S,8S,10aR)-3-acetyl-8-(((S)-5-amino-1-(benzhydrylamino)-1,5-dioxopentan-2-yl)carbamoyl)-6-oxodecahydropyrrolo[1,2-a][1,5]diazocin-5-yl)carbamoyl)-1H-indol-5-yl)difluoromethyl)phosphonic acid], the “concentration diminishing STAT3 dimers” value [2] was ~ 10 μM, the “effect on the levels of STAT3 protein” value (STAT3 [1]) was “no significant effect” and the “inhibition of STAT3 Y705 phosphorylation and suppression of c-Myc expression” value [3] was “ineffective”. For the same compound, the Kd (STAT1) was 1000 to 2000 nM, the proteome-wide selectivity [4] was “no measurable effect” and the “cell lines with moderate growth-inhibitory activity” value ([5]; 18 leukemia and lymphoma cell lines) was 1 of these 18. The “growth-inhibitory activity in a large number of human cancer cell lines” value ([5]; initial testing) was “no appreciable growth-inhibitory activity”, the IC50 [6, 12] was roughly 10000 nM and the IC50 [6, 13] was roughly 3000 nM. The Kd (STAT4) was 1000 to 2000 nM, the Kd (STAT3 [7]) was roughly 50 nM and the “binding selectivity for STAT3 over STAT1 and STAT4” value (STAT3 [7]; BLI Kd) was ~ 20 fold. For the same compound, the IC50 (MOLM-16) was roughly 3000 nM, the “DNA binding activity of STAT3” value [8] was “only modestly reduces” and the “effect on protein levels of STAT3 in MOLM-16 tumors” value (STAT3 [9]) was “no significant effect”. The Ki (STAT3 [10]) was 9 nM and the “effect on the growth of MOLM-16 tumors” value (MOLM-16 tumors) was “no effect”.

`CN1C(=O)CCC(N2Cc3c(C#CCCCCCC(=O)N4CC[C@H]5CC[C@@H](C(=O)N[C@@H](CCC(N)=O)C(=O)NC(c6ccccc6)c6ccccc6)N5C(=O)[C@@H](NC(=O)c5cc6cc(C(F)(F)P(=O)(O)O)ccc6[nH]5)C4)cccc3C2=O)C1=O` (stereo partly drawn) [SD-36Me, ((2-(((5S,8S,10aR)-8-(((S)-5-amino-1-(benzhydrylamino)-1,5-dioxopentan-2-yl)carbamoyl)-3-(8-(2-(1-methyl-2,6-dioxopipehdin-3-yl)-1-oxoisoindolin-4-yl)oct-7-ynoyl)-6-oxodecahydropyrrolo[1,2-a][1,5]diazocin-5-yl)carbamoyl)-1H-indol-5-yl)difluoromethyl)phosphonic acid] was tested, and the “concentration diminishing STAT3 dimers” value [2] was ~ 10 μM, the “effect on the levels of STAT3 protein” value (STAT3 [1]) was “no significant effect” and the “genes differentially regulated (≥2-fold, p≤0.05)” value (SU-DHL-1) was 28 genes. For the same compound, the “genes up- or down-regulated ≥2-fold (p≤0.05), total” value (MOLM-16 cells) was 13 genes, the IC50 ([6]; read-out: IC50, transcriptional activity of STAT3, MOLM-16 STAT3-dependent luciferase reporter cell line, 24 hr) was roughly 10000 nM and the cell cycle effect [11] was “modest G1 arrest”. The “effect on protein levels of STAT3 in MOLM-16 tumors” value (STAT3 [9]) was “no significant effect”.

In the case of `CN1CC[C@H]2CC[C@@H](C(=O)N[C@@H](CCC(N)=O)C(=O)NCc3ccccc3)N2C(=O)[C@@H](NC(=O)c2cc3cc(C(F)(F)P(=O)(O)O)ccc3[nH]2)C1` [SI-108, ((2-(((5S,8S,10aR)-8-(((S)-5-amino-1-(benzylamino)-1,5-dioxopentan-2-yl)carbamoyl)-3-methyl-6-oxodecahydropyrrolo[1,2-a][1,5]diazocin-5-yl)carbamoyl)-1H-indol-5-yl)difluoromethyl)phosphonic acid], the “effect on SD-36-induced depletion” value (STAT3 [1]) is reported as “blocked”, the IC50 [6, 12] is reported as roughly 10000 nM and the IC50 [6, 13] is reported as roughly 3000 nM. The Ki (STAT3 [10]) was 11 nM.

For `NC(=O)CC[C@H](NC(=O)[C@@H]1CCC2CCCC[C@H](NC(=O)c3cc4cc(OP(=O)(O)O)ccc4[nH]3)C(=O)N21)C(=O)NCc1ccccc1` (stereo partly drawn) [compound 2, 2-((3S,6S)-3-((S)-5-Amino-1-(benzylamino)-1,5-dioxopentan-2-ylcarbamoyl)-5-oxodecahydropyrrolo[1,2-a]azocin-6-ylcarbamoyl)-1H-indol-5-yl dihydrogen phosphate], the “suppressing STAT3 activity in cells” value ([6]; cells) was “ineffective” and the Ki (STAT3 [10]) was 39 nM.

For `Nc1cccc2c1CN(C1CCC(=O)NC1=O)C2=O` (centres unmarked) [lenalidomide, reference compound], the “effect on SD-36-induced depletion” value (STAT3 [1]) was “blocked”, the IC50 ([5]; Homo sapiens, read-out: IC50, proliferation) was greater than 10000 nM and the “effect on STAT3 transcriptional activity” value ([6]; MOLM-16 STAT3 reporter, 24 hr) was “no significant effect”. It also gave an IC50 (MOLM-16) of roughly 4000 nM.

`NC(=O)CC[C@H](NC(=O)[C@@H]1CCC2CCCC[C@H](NC(=O)c3cc4cc(C(F)(F)P(=O)(O)O)ccc4[nH]3)C(=O)N21)C(=O)NCc1ccccc1` (stereo partly drawn) [compound 3, (2-((3S,6S)-3-((S)-5-Amino-1-(benzylamino)-1,5-dioxopentan-2-ylcarbamoyl)-5-oxodecahydropyrrolo[1,2-a]azocin-6-ylcarbamoyl)-1H-indol-5-yl)difluoromethylphosphonic acid] was tested, and the Ki (STAT3 [10]) was 7 nM and the “binding potency relative to compound 2” value (STAT3 [10]; Ki ratio) was 5 times.

For `NS(=O)(=O)OC[C@@H]1C[C@@H](n2ccc3c(N[C@H]4CCc5ccccc54)ncnc32)C[C@@H]1O` [MLN4924, reference compound], the “effect on SD-36-induced depletion” value (STAT3 [1]) was “blocked”.
